Results from different studies.
Protocols differ between the studies behind these lines.
Target: Receptor tyrosine-protein kinase erbB-2 (ERBB2, Homo sapiens, UniProt P04626)

| Compound | test | conditions | remaining binding |
| --- | --- | --- | --- |
| O=C(c1ccc(Nc2ncc(Cl)c(-c3cc4ccccc4s3)n2)cc1)N1CCC(N2CCCC2)CC1 | binding, competition with immobilised ligand | 1 µM | 100% |
| c1cnn2ncc(-c3ccnc(N4CCC45COC5)n3)c2c1 | binding | 1 µM | 86% |
| N#CC1(c2ccccn2)CCN(Cc2cc(C(=O)N3CCCC3)c(=O)n3ccccc23)CC1 | cell-free assay, competition with immobilised ligand | 1 µM | 95% |
| Cc1cnn2ncc(-c3ccnc(N(C)C)n3)c2c1 | binding | 1 µM | 94% |
| Cc1cnc(Nc2ccc(C(=O)N3CCC(N4CCCC4)CC3)cc2)nc1-c1cc2ccccc2s1 | binding, competition with immobilised ligand | 1 µM | 64% |
| CNC(=O)[C@@H]1CC[C@@H](n2c(-c3ccc4cnccc4c3)nc3ccc(C(=O)NCc4cccc(C(N)=O)c4)cc32)C1 | binding, competition with immobilised ligand | 1 µM | 100% |
| CS(=O)(=O)NCC[C@H](NC(=O)c1cncc2c1cnn2-c1ccc(F)cc1)c1ccnc(S(C)(=O)=O)c1 | cell-free assay, competition with immobilised ligand | 1 µM | 100% |
| Nc1ncc2c(n1)-c1c([nH]c3ccc(C#CC4CC4)cc13)CCCC2 | binding, competition with immobilised ligand | 1 µM | 91% |
| CS(=O)(=O)N1CCCC(NC(=O)[C@H](CCC2CCCCC2)NC(=O)c2ccc(CNC(=O)c3cnc4ccccn34)cc2)C1 (some centres unmarked) | cell-free assay, competition with immobilised ligand | 0.1 µM | 100% |
| c1cncc(-c2cccc(Nc3nccc(NC4CCCCC4)n3)c2)c1 | binding, competition with immobilised ligand | 10 µM | 51% |
| COc1cccc(CNC(=O)c2nc3scc(COCc4ccc(C(=O)O)cc4)c3c(=O)[nH]2)c1 | cell-free assay, competition with immobilised ligand | 1 µM | 97.2% |
| O=C(NCCCN1CCOCC1)c1ccc(Nc2ncc(Cl)c(-c3ccc(Cl)s3)n2)cc1 | binding, competition with immobilised ligand | 1 µM | 80% |
| C[C@@H]1CN(c2ccc3ncc(-c4ccc5[nH]nc(C6CC6)c5c4)n3n2)C[C@H](C)O1 | binding, competition with immobilised ligand | 0.5 µM | 68% |
| COc1ncc2cc3ccccc3nc2c1C#N | cell-free assay, competition with immobilised ligand | 5 µM | 70% |
| C[C@H]1CCN(c2nccc(-c3cnn4ncccc34)n2)C1 | binding | 1 µM | 94% |
| O=C(Nc1c[nH]nc1C(=O)NC1CCNCC1)c1cc(F)cc(F)c1 | binding, competition with immobilised ligand | 1 µM | 69% |
| CC(=O)c1c(NS(C)(=O)=O)c2cc(-c3ccc(Cl)cc3)c(-c3ccc(Cl)cc3Cl)nc2n(C)c1=O | cell-free assay, competition with immobilised ligand | 1 µM | 100% |
| CN(C)c1nccc(-c2cnn3ncccc23)n1 | binding | 1 µM | 100% |
| FC(F)(F)Oc1cccc(-c2cnc3ccc(-c4ccncc4)nn23)c1 | cell-free assay, competition with immobilised ligand | 5 µM | 57% |
| Nc1cnc(N2CCc3cc(S(=O)(=O)Nc4c(F)cc(Cl)cc4F)cc(N4CCCC4=O)c32)nc1 | cell-free assay, competition with immobilised ligand | 1 µM | 100% |
| CN(C)c1ncc(F)c(-c2cnn3ncccc23)n1 | binding | 1 µM | 98% |
| O=C(Nc1ccc(Oc2ccc(F)cc2)cc1)N1CCc2ncccc2[C@H]1c1ccc(F)cc1 | cell-free assay, competition with immobilised ligand | 1 µM | 100% |
| N[C@@H]1CCN(c2nccc(-c3cnn4ncccc34)n2)C1 | binding | 1 µM | 100% |
